According to ChEMBL document CHEMBL2057134, “Small molecule tertiary amines as agonists of the nuclear hormone receptor Rev-erbα” (Bioorg Med Chem Lett, 2012):

Experiments:
[1] = target: T1, Nuclear receptor subfamily 1 group D member 1 (Homo sapiens) (UniProt P20393); test: Agonist activity at Rev-Erbalpha expressed in HEK293 cells coexpressing […] promoter assessed as repression of transcription at 10 uM after 24 hrs by dual-Glo luciferase assay relative to control; format: functional, cell-based
T1 sequence (whole entry): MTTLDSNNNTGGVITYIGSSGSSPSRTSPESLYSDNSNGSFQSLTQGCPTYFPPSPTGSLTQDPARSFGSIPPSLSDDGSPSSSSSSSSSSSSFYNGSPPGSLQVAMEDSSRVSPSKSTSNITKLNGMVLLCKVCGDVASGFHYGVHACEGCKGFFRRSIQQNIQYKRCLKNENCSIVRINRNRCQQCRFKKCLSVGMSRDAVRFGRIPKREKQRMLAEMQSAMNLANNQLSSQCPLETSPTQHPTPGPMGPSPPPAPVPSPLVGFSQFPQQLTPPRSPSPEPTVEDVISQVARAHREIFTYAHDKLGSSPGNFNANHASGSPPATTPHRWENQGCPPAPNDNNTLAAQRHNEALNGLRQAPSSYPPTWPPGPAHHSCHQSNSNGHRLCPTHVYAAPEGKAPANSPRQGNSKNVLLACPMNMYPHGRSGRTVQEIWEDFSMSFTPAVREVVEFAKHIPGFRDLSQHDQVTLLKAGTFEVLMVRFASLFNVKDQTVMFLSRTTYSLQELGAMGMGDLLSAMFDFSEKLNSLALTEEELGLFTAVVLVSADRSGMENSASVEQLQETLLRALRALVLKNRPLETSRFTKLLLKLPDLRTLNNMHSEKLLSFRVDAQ
Summary of the method: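 Cells co-transfected with full-length Rev-erbα expression plasmid plus Bmal1 promoter-luciferase reporter; renilla luciferase for normalization and toxicity check. Average of 2 or more experiments.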

[2] = target: T2, Nuclear receptor subfamily 1 group D member 1 (Homo sapiens, UniProt P20393); test: Agonist activity at Rev-Erbalpha expressed in HEK293 cells coexpressing […] promoter assessed as repression of transcription after 24 hrs by dual-Glo luciferase assay; format: functional, cell-based
T2 sequence (P20393 whole entry): T1 sequence (whole entry)
Summary of the method: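 Cells co-transfected with full-length Rev-erbα expression plasmid and Bmal1 promoter-driven luciferase reporter. Renilla luciferase used for normalization and toxicity monitoring. Average of 2 or more experiments.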

[3] = Drug uptake in C57BL/6 mouse brain at 50 mg/kg, ip measured after 8 hrs by LC-MS/MS analysis
[4] = Drug uptake in C57BL/6 mouse brain at 10 mg/kg, ip measured after 2 hrs by LC-MS/MS analysis; format: ADME, organism-based; set-up: dose 10 mg/kg, route intraperitoneal; details: read-out: Drug uptake
Summary of the method: (§1)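 C57Bl6 mice (n = 3) given 10 mg/kg IP in 10:10:80 DMSO:Tween:water; blood and brain collected at 2 h. Plasma frozen at −80°C. Plasma and brain mixed with acetonitrile (1:5 v:v or w:v), brain probe-sonicated. Drug quantified by LC-MS/MS against standards in plasma or blank brain matrix.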

[5] = Plasma concentration in C57BL/6 mouse at 10 mg/kg, ip measured after 2 hrs by LC-MS/MS analysis; format: ADME, organism-based; set-up: dose 10 mg/kg, route intraperitoneal; summary of the method: as §1

Ratio [1] | EC50 [2] | SMILES | other results
1.1 |  | CC(C)(C)OC(=O)CN(Cc1ccccc1)Cc1ccc([N+](=O)[O-])s1 | 
0.88 |  | CC(C)(C)OC(=O)CN(Cc1ccc(Cl)cc1)Cc1cnc[nH]1 | 
0.5 | 3000 nM | Cc1ccc(S(=O)(=O)N(CC(=O)OC(C)(C)C)Cc2ccc([N+](=O)[O-])s2)cc1 | 
0.31 |  | CC(C)(C)OC(=O)N1CCC(N(Cc2ccc(Cl)cc2)Cc2ccc([N+](=O)[O-])s2)CC1 | 
0.9 |  | CC(C)(C)OC(=O)N1CCCC(CN(Cc2ccc(Cl)cc2)Cc2ccc([N+](=O)[O-])s2)C1 (racemic) | 
0.14 |  | CC(C)(C)OC(=O)N1CCCC(N(Cc2ccc(Cl)cc2)Cc2ccc([N+](=O)[O-])s2)C1 (racemic) | 
0.37 | 800 nM | CC(C)(C)OC(=O)CN(Cc1ccc([N+](=O)[O-])s1)S(=O)(=O)c1cccc2ccccc12 | 
0.77 | 2000 nM | CC(C)(C)OC(=O)CN(Cc1ccc(F)cc1)Cc1ccc([N+](=O)[O-])s1 | 
0.79 | 2500 nM | N#CCN(Cc1ccc(Cl)cc1)Cc1ccc([N+](=O)[O-])s1 | 
0.81 |  | CC(C)(C)OC(=O)CN(Cc1ccncc1)Cc1ccc(Cl)cc1 | 
0.3 | 7400 nM | O=[N+]([O-])c1ccc(CN(Cc2ccc(Cl)cc2)CC2CCCCC2)s1 | 
0.6 |  | CC(C)(C)OC(=O)CN(Cc1ccc2ccccc2c1)Cc1ccc([N+](=O)[O-])s1 | 
0.93 |  | CC(C)(C)OC(=O)CN(Cc1ccc(Cl)cc1)Cc1cccs1 | 
0.68 | 2900 nM | COc1ccc(CN(CC(=O)OC(C)(C)C)Cc2ccc([N+](=O)[O-])s2)cc1 | 
0.8 |  | CC(C)(C)OC(=O)N1CCC(CN(Cc2ccc(Cl)cc2)Cc2ccc([N+](=O)[O-])s2)CC1 | 
0.82 |  | CC(C)(C)OC(=O)CN(Cc1ccc(Cl)cc1)Cc1nc2ccccc2s1 | 
0.85 |  | O=C(O)CN(Cc1ccc(Cl)cc1)Cc1ccc([N+](=O)[O-])s1 | 
0.33 | 1800 nM | CC(C)(C)OC(=O)N1CCC(CN(Cc2ccc(Cl)cc2)Cc2ccc([N+](=O)[O-])s2)C1 (racemic) | 
0.95 |  | CN1CCC(CN(Cc2ccc(Cl)cc2)Cc2ccc([N+](=O)[O-])s2)C1 (racemic) | 
0.48 | 2600 nM | CC(C)(C)OC(=O)CN(Cc1ccc([N+](=O)[O-])s1)C(=O)c1cccc2ccccc12 | 
0.35 | 1600 nM | CC(=O)N1CCC(CN(Cc2ccc(Cl)cc2)Cc2ccc([N+](=O)[O-])s2)C1 (racemic) | 
0.3 | 570 nM | CS(=O)(=O)N1CCC(CN(Cc2ccc(Cl)cc2)Cc2ccc([N+](=O)[O-])s2)C1 (racemic) | concentration at 2 h [4]: 1300 nM; concentration at 2 h [5]: 540 nM
0.75 | 3000 nM | NC(=O)CN(Cc1ccc(Cl)cc1)Cc1ccc([N+](=O)[O-])s1 | 
0.6 | 2500 nM | CC(C)(C)OC(=O)CN(Cc1ccc([N+](=O)[O-])s1)Cc1cccc2ccccc12 | 
0.8 | 3900 nM | COC(=O)CN(Cc1ccc(Cl)cc1)Cc1ccc([N+](=O)[O-])s1 | 
0.24 | 1600 nM | CC(C)(C)OC(=O)N1CCC(N(Cc2ccc(Cl)cc2)Cc2ccc([N+](=O)[O-])s2)C1 (racemic) | 
1 |  | CS(=O)(=O)n1ccc(CN(Cc2ccc(Cl)cc2)Cc2ccc([N+](=O)[O-])s2)c1 | 

Further lines, the compound ahead of its results:

SMILES | Ratio [1] | EC50 [2] | other results
O=[N+]([O-])c1ccc(CN(Cc2ccc(Cl)cc2)Cc2nc3ccccc3s2)s1 | 0.5 | 4000 nM | 
CC(C)(C)OC(=O)CN(Cc1ccc([N+](=O)[O-])cc1)Cc1ccc([N+](=O)[O-])s1 | 0.58 | 2500 nM | 
O=C(Nc1ccc([N+](=O)[O-])cc1)N1CCC(CN(Cc2ccc(Cl)cc2)Cc2ccc([N+](=O)[O-])s2)C1 (racemic) | 0.37 | 400 nM | 
O=C(c1cccc2ccccc12)N(Cc1ccc(Cl)cc1)Cc1ccc([N+](=O)[O-])s1 | 0.4 | 2600 nM | 
O=[N+]([O-])c1ccc(CN(Cc2ccc(Cl)cc2)Cc2ccc(C(F)(F)F)cc2)s1 | 0.45 | 5500 nM | 
Cc1ccc(S(=O)(=O)N(Cc2ccc(Cl)cc2)Cc2ccc([N+](=O)[O-])s2)cc1 | 0.5 | 2500 nM | 
C=CCOC(=O)N1CCC(CN(Cc2ccc(Cl)cc2)Cc2ccc([N+](=O)[O-])s2)C1 (racemic) | 0.35 | 670 nM | 
CC(C)(C)OC(=O)CN(Cc1ccc(Cl)cc1)CC1CCCC1 | 1.1 |  | 
O=[N+]([O-])c1ccc(CN(Cc2ccc(Cl)cc2)CC2COc3ccccc3O2)s1 (racemic) | 0.4 | 7800 nM | 
O=[N+]([O-])c1ccc(CN(Cc2ccc(Cl)cc2)CC2CCN(S(=O)(=O)Cc3ccccc3)C2)s1 (racemic) | 0.4 | 630 nM | 
Cc1ccc(S(=O)(=O)N2CCC(CN(Cc3ccc(Cl)cc3)Cc3ccc([N+](=O)[O-])s3)C2)cc1 (racemic) | > 1 |  | 
O=C(Nc1ccccc1)N1CCC(CN(Cc2ccc(Cl)cc2)Cc2ccc([N+](=O)[O-])s2)C1 (racemic) | 0.33 | 620 nM | 
O=[N+]([O-])c1ccc(CN(Cc2ccc(Cl)cc2)CC2CCN(Cc3ccccc3)C2)s1 (racemic) | 1 |  | 
O=[N+]([O-])c1ccc(CN(Cc2ccc(Cl)cc2)Cc2ccc3ccccc3c2)s1 | 0.7 | 8800 nM | 
CC(C)(C)OC(=O)CNCc1ccc(Cl)cc1 | 1.2 |  | 
CCOC(=O)N1CCC(CN(Cc2ccc(Cl)cc2)Cc2ccc([N+](=O)[O-])s2)C1 (racemic) [SR9009] |  |  | concentration at 8 h [3]: 8700 nM
O=[N+]([O-])c1ccc(CN(Cc2ccc(Cl)cc2)CC2CCN(S(=O)(=O)c3cccc4ccccc34)C2)s1 (racemic) | 0.45 | 450 nM | 
O=C(Oc1ccccc1)N1CCC(CN(Cc2ccc(Cl)cc2)Cc2ccc([N+](=O)[O-])s2)C1 (racemic) | 0.55 |  | 
CCCCNC(=O)N1CCC(CN(Cc2ccc(Cl)cc2)Cc2ccc([N+](=O)[O-])s2)C1 (racemic) | 0.35 | 670 nM | concentration at 2 h [4]: 240 nM; concentration at 2 h [5]: 530 nM
